# Reference: ChEMBL document CHEMBL2321763, “The role of the acidity of N-heteroaryl sulfonamides as inhibitors of bcl-2 family protein-protein interactions” (ACS Med Chem Lett, 2013)
# Key:
# [1] = molecular target: T1, Apoptosis regulator Bcl-2 (Homo sapiens, UniProt P10415); test: Binding affinity to Bcl-2 (unknown origin) by surface plasmon resonance analysis
# Toledo = test: Induction of apoptosis in human Toledo cells; type: functional; details: read-out: LD50 (the source's name)
# [2] = molecular target: T1, Apoptosis regulator Bcl-2; test: Inhibition of Bcl-2/biotinylated BAK (unknown origin) interaction incubated for 1 hr by surface plasmon resonance analysis
# Bcl-2-like protein 1 = Bcl-2-like protein 1 (Homo sapiens, UniProt Q07817); test: Inhibition of Bcl-xL/BAK (unknown origin) interaction
# [3] = Solubility of compound in fasted state simulated intestinal fluid
# [4] = Ratio of compound solubility to ABT-737 solubility in fasted state simulated intestinal fluid; type: physicochemical; details: simulated gi fluid
# Rattus norvegicus = test: AUC in Sprague-Dawley rat at 1 mg/kg, iv; type: ADME, organism-based, Plasma; design: dose 1 mg/kg, route intravenous; details: in vivo
# How it was run: (§1)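 Rats got a single 1 mg/kg iv dose for plasma clearance, AUC and Vdss, and a 10 mg/kg po dose for oral bioavailability (%F). The vehicle was a solution of either 10% PG, 5% cremophor EL and 85% citrate buffer, or 10% PG, Solutol and 40% water for injection.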
# [5] = Volume of distribution at steady state in Sprague-Dawley rat at 1 mg/kg, iv and 10 mg/kg, po; type: ADME, organism-based; details: in vivo, read-out: Vdss; how it was run: as §1
# [6] = Clearance in Sprague-Dawley rat plasma at 1 mg/kg, iv; type: ADME, organism-based; design: dose 1 mg/kg, route intravenous; how it was run: as §1
# [7] = Oral bioavailability in Sprague-Dawley rat at 10 mg/kg; type: ADME, organism-based; details: in vivo; how it was run: as §1
# T1 sequence (P10415 whole entry): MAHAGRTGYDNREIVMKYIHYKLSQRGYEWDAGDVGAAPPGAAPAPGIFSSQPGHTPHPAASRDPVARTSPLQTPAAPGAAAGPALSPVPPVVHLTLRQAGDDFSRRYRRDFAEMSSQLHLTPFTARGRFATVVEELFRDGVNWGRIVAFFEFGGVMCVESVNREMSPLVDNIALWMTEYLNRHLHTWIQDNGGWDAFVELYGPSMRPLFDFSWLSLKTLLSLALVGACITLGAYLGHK
# Chain of Bcl-2-like protein 1 (Q07817 whole entry): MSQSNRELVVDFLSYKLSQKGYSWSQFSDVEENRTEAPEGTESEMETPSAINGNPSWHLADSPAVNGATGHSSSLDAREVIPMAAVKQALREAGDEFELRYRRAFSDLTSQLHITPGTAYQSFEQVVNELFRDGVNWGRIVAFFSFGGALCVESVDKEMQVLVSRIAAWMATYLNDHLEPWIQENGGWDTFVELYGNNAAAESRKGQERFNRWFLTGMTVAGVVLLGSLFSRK
Compound,Kd [1] [nM],CC50 (Toledo) [nM],IC50 [2] [nM],IC50 (Bcl-2-like protein 1) [nM],solubility [3] [µM],Ratio [4],AUC (Rattus norvegicus),Vd [5] [L/kg],clearance [6] [mL/min/kg],bioavailability [7] [%]
CN(C)CC[C@H](CSc1ccccc1)Nc1ccc(S(=O)(=O)Nc2ncnc3c2CCN(C2CCN(Cc4cc(F)ccc4-c4ccc(Cl)cc4)CC2)C3=O)cc1S(=O)(=O)C(F)(F)F,104,> 30000,142,22,63,,,,,
CN(C)CC[C@H](CSc1ccccc1)Nc1ccc(S(=O)(=O)Nc2nc(Cl)nc3c2CCN(C2CCN(Cc4ccccc4-c4ccc(Cl)cc4)CC2)C3)cc1S(=O)(=O)C(F)(F)F,17,5370,32,20,22,,,,,
CN(C)CC[C@H](CSc1ccccc1)Nc1ccc(S(=O)(=O)Nc2nc(C(F)(F)F)nc3c2CCN(C2CCN(Cc4ccccc4-c4ccc(Cl)cc4)CC2)C3)cc1S(=O)(=O)C(F)(F)F,10,3900,46,62,36,,,,,
O=[N+]([O-])c1cc(S(=O)(=O)Nc2cccc3cc(N4CCN(Cc5ccccc5-c5ccc(Cl)cc5)CC4)ccc23)ccc1N[C@H](CCN1CCOCC1)CSc1ccccc1,,> 30000,> 4000,,,,,,,
CN(C)CC[C@H](CSc1ccccc1)Nc1ccc(S(=O)(=O)Nc2cccc3cc(N4CCN(Cc5ccccc5-c5ccc(Cl)cc5)CC4)cnc23)cc1[N+](=O)[O-],,3950,68,,44,,,,,
CN(C)CC[C@H](CSc1ccccc1)Nc1ccc(S(=O)(=O)Nc2nn(C)c3nc(N4CCN(Cc5ccccc5-c5ccc(Cl)cc5)CC4)ncc23)cc1[N+](=O)[O-],,> 30000,8500,,,,,,,
CN(C)CC[C@H](CSc1ccccc1)Nc1ccc(S(=O)(=O)Nc2nnc3cc(N4CCN(Cc5ccccc5-c5ccc(Cl)cc5)CC4)cnn23)cc1[N+](=O)[O-],8,4800,25,,31,4,,,,
CN(C)CC[C@H](CSc1ccccc1)Nc1ccc(S(=O)(=O)NC2=NS(=O)(=O)c3cc(N4CCN(Cc5ccccc5-c5ccc(Cl)cc5)CC4)ccc32)cc1[N+](=O)[O-],14,> 30000,17,,< 5,,761 nmol/h,0.09,25,
O=S(=O)(Nc1nnc2n1CCN(C1CCN(Cc3ccccc3-c3ccc(Cl)cc3)CC1)C2)c1ccc(N[C@H](CCN2CCOCC2)CSc2ccccc2)c(S(=O)(=O)C(F)(F)F)c1,,15900,317,,9,,,,,
O=S(=O)(Nc1ncnc2c1CN(C1CCN(Cc3ccccc3-c3ccc(Cl)cc3)CC1)C2)c1ccc(N[C@H](CCN2CCOCC2)CSc2ccccc2)c(S(=O)(=O)C(F)(F)F)c1,,107000,740,,70,,,,,
CN(C)CC[C@H](CSc1ccccc1)Nc1ccc(S(=O)(=O)Nc2nnc3n2CCN(C2CCN(Cc4ccccc4-c4ccc(Cl)cc4)CC2)CC3)cc1S(=O)(=O)C(F)(F)F,5,3470,25,,87,,,,,
CN(C)CC[C@H](CSc1ccccc1)Nc1ccc(S(=O)(=O)Nc2ncnc3c2CCN(C2CCN(Cc4ccccc4-c4ccc(Cl)cc4)CC2)C3)cc1S(=O)(=O)C(F)(F)F,7,298,19,24,64,,0.232 µM·h,8.6,68,< 5
CN(C)CC[C@H](CSc1ccccc1)Nc1ccc(S(=O)(=O)Nc2ncnc3c2CCN(C2CCN(Cc4cc(F)ccc4-c4ccc(Cl)cc4)CC2)C3)cc1S(=O)(=O)C(F)(F)F,3,197,33,74,25,,,,,
CC(c1ccccc1-c1ccc(Cl)cc1)N1CCC(N2CCc3c(ncnc3NS(=O)(=O)c3ccc(N[C@H](CCN(C)C)CSc4ccccc4)c(S(=O)(=O)C(F)(F)F)c3)C2)CC1 (some centres not stated),2,113,,115,31,,0.19 µM·h,5.28,89,
CN(C)CC[C@H](CSc1ccccc1)Nc1ccc(S(=O)(=O)NC(=O)c2ccc(N3CCN(Cc4ccccc4-c4ccc(Cl)cc4)CC3)cc2)cc1[N+](=O)[O-] [ABT 737],,60,,,7,,,,,
